Laboratory results reported in article PMC10073267 (Journal of peptide science : an official publication of the …, 2023).

Assay: Octanol–water partitioning in the presence of sodium dodecanoate
Format: physicochemical
Details: mean ± SD; octanol–water partitioning with sodium dodecanoate (2.5 equiv); D2O
How it was run: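 Test compound dissolved in D2O as 0.02 M stock, mixed with equal volume of octanol, with or without sodium dodecanoate (2.5 equiv), triplicate tubes each. Vortexed 30 s, centrifuged 15 min, ambient ~22 °C. Aqueous-layer NMR integrations pre- and post-wash compared. Partitioning taken as difference between octanol-only and octanol + lipid washes, averaged over three replicates.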

Percent in Aqueous Layer	SMILES
30.4 ± 1.5%	CC(=O)N[C@@H](CCCN=C(N)N)C(N)=O [1·H^+, Ac-Arg-NH2]
19.8 ± 0.1%	CNC(=O)[C@H](CCCNC(=N)N)NC(C)=O [2·H^+, Ac-Arg-NHMe]
18.3 ± 0.7%	CC(=O)N[C@@H](CCCNC(=N)N)C(=O)N(C)C [3·H^+, Ac-Arg-NMe2]
12.7 ± 1.6%	CC(=O)N(C)C(CCCN=C(N)N)C(=O)N(C)C (stereo not shown) [4·H^+, Ac-(N-Me)Arg-NMe2]
